Activity calls are given as the source filed them. The rule behind the calls is not given here.
What was measured:
[1] = tested on: HepG2; assay: Antiproliferative activity against human HepG2 cells assessed as growth inhibition after 72 hrs by MTT assay; type: functional; conditions: HepG2, 72 h
Method in brief: (§1)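 ATCC-sourced cells seeded at 4000 per well and left 12 h, then medium exchanged for fresh medium carrying graded compound concentrations for 72 h. MTT (5 mg/mL, 10 µl) added for 3 h, formazan dissolved in DMSO, absorbance read at 540 nm. GI50 taken from dose-response curve; mean ± SEM of three independent experiments.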

[2] = target: T1, DNA topoisomerase (Bos taurus) (UniProt A0JN73); assay: Inhibition of calf thymus Topoisomerase 1-mediated relaxation of supercoiled pBR322 DNA at 100 uM after 30 mins by gel electrophoresis
T1 sequence (whole entry): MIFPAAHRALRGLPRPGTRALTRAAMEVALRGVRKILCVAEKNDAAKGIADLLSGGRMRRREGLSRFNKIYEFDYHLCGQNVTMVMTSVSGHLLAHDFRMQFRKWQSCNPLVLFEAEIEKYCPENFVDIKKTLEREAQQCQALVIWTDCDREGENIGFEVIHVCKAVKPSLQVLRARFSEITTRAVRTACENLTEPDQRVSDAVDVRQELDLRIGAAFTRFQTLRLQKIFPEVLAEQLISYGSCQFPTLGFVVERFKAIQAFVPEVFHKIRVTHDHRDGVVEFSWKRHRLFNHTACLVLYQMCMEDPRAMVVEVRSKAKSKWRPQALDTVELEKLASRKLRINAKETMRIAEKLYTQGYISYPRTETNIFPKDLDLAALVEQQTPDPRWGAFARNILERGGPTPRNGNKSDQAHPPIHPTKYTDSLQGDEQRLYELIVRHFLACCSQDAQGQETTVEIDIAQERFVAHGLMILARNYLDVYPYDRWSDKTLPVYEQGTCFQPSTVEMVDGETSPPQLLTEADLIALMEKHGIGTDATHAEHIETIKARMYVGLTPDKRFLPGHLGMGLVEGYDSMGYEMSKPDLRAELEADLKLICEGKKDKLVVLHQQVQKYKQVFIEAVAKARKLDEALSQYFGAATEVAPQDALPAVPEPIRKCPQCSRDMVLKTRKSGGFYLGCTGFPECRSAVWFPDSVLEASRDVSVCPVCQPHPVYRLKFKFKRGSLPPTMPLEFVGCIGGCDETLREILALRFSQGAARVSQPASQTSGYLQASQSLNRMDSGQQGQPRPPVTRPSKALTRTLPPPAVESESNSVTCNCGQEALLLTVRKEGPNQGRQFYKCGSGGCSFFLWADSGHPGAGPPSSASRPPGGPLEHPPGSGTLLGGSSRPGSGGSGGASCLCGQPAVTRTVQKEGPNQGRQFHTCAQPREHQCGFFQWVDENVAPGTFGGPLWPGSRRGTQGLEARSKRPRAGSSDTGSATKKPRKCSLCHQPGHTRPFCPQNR
Method in brief: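 Supercoiled pBR322 DNA incubated with 1 unit calf thymus topoisomerase I, with or without compound at 100 µM, 30 min at 37 °C. Stopped with 10% SDS, run on 1% agarose gel, stained 15 min with DNA gel stain and imaged under UV. Controls without enzyme included.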

[3] = tested on: MDA-MB-231; assay: Antiproliferative activity against human MDA-MB-231 cells assessed as growth inhibition after 72 hrs by MTT assay; type: functional; conditions: MDA-MB-231, 72 h; method in brief: as §1
[4] = tested on: K562; assay: Antiproliferative activity against human K562 cells assessed as growth inhibition after 72 hrs by MTT assay; type: functional; conditions: K562, 72 h; method in brief: as §1
[5] = tested on: HT-29; assay: Antiproliferative activity against human HT-29 cells assessed as growth inhibition after 72 hrs by MTT assay; type: functional; conditions: HT-29, 72 h; method in brief: as §1

Compound	GI50 [1]	inhibition [2]	GI50 [3]	GI50 [4]	GI50 [5]
COc1cc(-c2c3c4cc(OC)c(O)c(CN(C)C)c4oc(=O)c3n3ccc4c(CN(C)C)c(O)c(OC)cc4c23)ccc1O	> 50 µM	Active	9.89 µM	9.62 µM	5.68 µM
CCCN(CCC)Cc1c(O)c(OC)cc2c1oc(=O)c1c2c(-c2ccc(O)c(OC)c2)c2c3cc(OC)c(O)c(CN(C)C)c3ccn21	15.8 µM	Active	6.15 µM	7.16 µM	2.83 µM
COc1cc(-c2c3c4cc(OC)c(O)cc4oc(=O)c3n3ccc4c(CN5CCCCC5)c(O)c(OC)cc4c23)ccc1O	21.3 µM	Active	33.1 µM	9.94 µM	18.3 µM
COc1cc(-c2c3c4cc(OC)c(O)cc4oc(=O)c3n3ccc4cc(O)c(OC)cc4c23)ccc1O [LAMELLARIN D]	0.09 µM	Active	0.32 µM	0.08 µM	4.47 µM
COc1cc2c(cc1O)oc(=O)c1c2c(-c2cc(CN(C)C)c(O)c(OC)c2)c2c3cc(OC)c(O)cc3ccn21	30.1 µM	inactive	3.98 µM	1.85 µM	6.41 µM

Continued, values first:

GI50 [1]	inhibition [2]	GI50 [3]	GI50 [4]	GI50 [5]	Compound
5.04 µM	Active	5.78 µM	1.04 µM	2.52 µM	CCN(CC)Cc1c(O)c(OC)cc2c1oc(=O)c1c2c(-c2ccc(O)c(OC)c2)c2c3cc(OC)c(O)cc3ccn21
6.37 µM	Active	13.1 µM	1.34 µM	15 µM	COc1cc(-c2c3c4cc(OC)c(O)cc4oc(=O)c3n3ccc4c(CN(C)C)c(O)c(OC)cc4c23)ccc1O
6.99 µM	Active	7.25 µM	1.95 µM	2.5 µM	COc1cc(-c2c3c4cc(OC)c(O)c(CN5CCCCC5)c4oc(=O)c3n3ccc4cc(O)c(OC)cc4c23)ccc1O
2.63 µM	inactive	3.3 µM	0.43 µM	5.46 µM	COc1cc(-c2c3c4cc(OC)c(O)c(CN(C)C)c4oc(=O)c3n3ccc4cc(O)c(OC)cc4c23)ccc1O
2.14 µM	inactive	17.9 µM	1.61 µM	40.8 µM	COc1cc(-c2c3n(c4c(=O)oc5cc(O)c(OC)cc5c24)CCc2cc(O)c(OC)cc2-3)ccc1O
3.69 µM	Active	4.87 µM	2.25 µM	2.64 µM	COc1cc(-c2c3c4cc(OC)c(O)c(CN5CCOCC5)c4oc(=O)c3n3ccc4cc(O)c(OC)cc4c23)ccc1O
4.47 µM	Active	19.9 µM	2.84 µM	13 µM	COc1cc(-c2c3c4cc(OC)c(O)cc4oc(=O)c3n3ccc4c(CN5CCOCC5)c(O)c(OC)cc4c23)ccc1O
6.83 µM	Active	9.75 µM	2.37 µM	2.92 µM	CCCN(CCC)Cc1c(O)c(OC)cc2c1oc(=O)c1c2c(-c2ccc(O)c(OC)c2)c2c3cc(OC)c(O)cc3ccn21
